One block for each molecule: values may come before it.
Tests used:
[1] = molecular target: 5-hydroxytryptamine receptor 6 (Homo sapiens, UniProt P50406); experiment: Binding affinity against human cloned 5-hydroxytryptamine 6 receptor in HeLa cells using [3H]LSD; type: cell-based
In short: (§1)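 Radioligand binding at human cloned receptors; cell hosts and radioligands as listed per line: 5-HT1A, 5-HT2A, 5-HT2B, 5-HT2C and 5-HT7 in HEK 293 cells; 5-HT1B, 5-HT1D, 5-HT1E, 5-HT1F, D2 and D3 in CHO cells; 5-HT6 in HeLa cells. Values are the mean of at least two determinations, each within 0.2 log unit of the mean.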

Homo sapiens = species: Homo sapiens; experiment: Selectivity for 5-HT6 receptors with respect to the 5-HT1A, 5-HT1B, 5-HT1D, 5-HT1E, 5-HT1F, 5-HT2A, 5-HT2B, 5-HT2C, 5-HT4, 5-HT7, Alpha-1B, D2, D3 receptors.
[2] = molecular target: 5-hydroxytryptamine receptor 2B (Homo sapiens, UniProt P41595); experiment: Compound was tested for its binding affinity against cloned human 5-hydroxytryptamine 2B receptor in HEK 293 cells using [3H]5-HT; type: cell-based, HEK293; in short: as §1
Sequence of 5-hydroxytryptamine receptor 2B (P41595 whole entry): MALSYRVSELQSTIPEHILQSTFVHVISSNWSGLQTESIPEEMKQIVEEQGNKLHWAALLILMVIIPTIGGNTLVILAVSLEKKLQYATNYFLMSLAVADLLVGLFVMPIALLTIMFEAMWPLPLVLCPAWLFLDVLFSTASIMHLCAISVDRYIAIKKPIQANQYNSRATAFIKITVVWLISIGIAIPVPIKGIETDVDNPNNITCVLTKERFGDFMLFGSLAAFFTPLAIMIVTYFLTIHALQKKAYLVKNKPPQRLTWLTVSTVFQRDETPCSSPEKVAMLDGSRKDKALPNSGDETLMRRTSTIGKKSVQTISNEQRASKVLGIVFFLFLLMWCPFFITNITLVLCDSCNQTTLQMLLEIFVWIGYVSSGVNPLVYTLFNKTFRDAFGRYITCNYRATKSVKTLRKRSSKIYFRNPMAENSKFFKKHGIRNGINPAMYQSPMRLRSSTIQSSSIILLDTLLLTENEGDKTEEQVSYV

[3] = molecular target: 5-hydroxytryptamine receptor 4 (Homo sapiens, UniProt Q13639); experiment: Compound was tested for its binding affinity against 5-hydroxytryptamine 4 receptor
[4] = molecular target: 5-hydroxytryptamine receptor 2A (Homo sapiens, UniProt P28223); experiment: Compound was tested for its binding affinity against 5-hydroxytryptamine 2A receptor in human cloned receptors in HEK 293 cells using [3H]ketanserin; type: cell-based, HEK293; in short: as §1
Sequence of 5-hydroxytryptamine receptor 2A (P28223 whole entry): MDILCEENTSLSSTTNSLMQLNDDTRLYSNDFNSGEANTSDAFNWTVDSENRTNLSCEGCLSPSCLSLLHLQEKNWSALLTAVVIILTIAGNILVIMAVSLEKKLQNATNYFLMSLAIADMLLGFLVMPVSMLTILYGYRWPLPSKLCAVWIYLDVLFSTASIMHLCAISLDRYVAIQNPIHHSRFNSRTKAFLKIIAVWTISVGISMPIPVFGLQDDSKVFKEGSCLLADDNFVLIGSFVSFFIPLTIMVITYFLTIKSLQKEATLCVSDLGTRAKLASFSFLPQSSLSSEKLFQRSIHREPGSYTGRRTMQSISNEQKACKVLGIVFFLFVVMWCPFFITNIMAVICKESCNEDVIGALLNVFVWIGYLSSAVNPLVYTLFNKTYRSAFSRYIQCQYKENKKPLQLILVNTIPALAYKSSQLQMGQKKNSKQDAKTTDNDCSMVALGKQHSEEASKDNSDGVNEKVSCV

[5] = molecular target: T1, 5-hydroxytryptamine receptor 2C (Homo sapiens, UniProt P28335); experiment: Compound was tested for its binding affinity against human cloned 5-hydroxytryptamine 2C receptor in HEK 293 cells using [3H]mesulergine; type: cell-based, HEK293; in short: as §1
T1 sequence (P28335 whole entry): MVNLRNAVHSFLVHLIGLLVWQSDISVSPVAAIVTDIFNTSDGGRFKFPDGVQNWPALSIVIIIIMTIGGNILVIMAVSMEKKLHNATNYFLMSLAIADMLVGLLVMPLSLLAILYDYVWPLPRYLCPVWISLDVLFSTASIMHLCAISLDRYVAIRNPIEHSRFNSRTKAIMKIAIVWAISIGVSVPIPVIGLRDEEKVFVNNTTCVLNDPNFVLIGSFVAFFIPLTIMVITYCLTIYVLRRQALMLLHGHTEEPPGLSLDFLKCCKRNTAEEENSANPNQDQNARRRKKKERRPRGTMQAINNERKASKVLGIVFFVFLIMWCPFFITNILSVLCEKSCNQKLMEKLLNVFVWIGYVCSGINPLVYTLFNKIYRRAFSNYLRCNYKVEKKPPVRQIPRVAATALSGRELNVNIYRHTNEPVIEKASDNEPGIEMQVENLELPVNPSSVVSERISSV

[6] = molecular target: 5-hydroxytryptamine receptor 1D (Homo sapiens, UniProt P28221); experiment: Compound was tested for its binding affinity against human cloned 5-hydroxytryptamine 1D receptor in CHO cells using [3H]5-HT; type: cell-based; in short: as §1
Sequence of 5-hydroxytryptamine receptor 1D (P28221 whole entry): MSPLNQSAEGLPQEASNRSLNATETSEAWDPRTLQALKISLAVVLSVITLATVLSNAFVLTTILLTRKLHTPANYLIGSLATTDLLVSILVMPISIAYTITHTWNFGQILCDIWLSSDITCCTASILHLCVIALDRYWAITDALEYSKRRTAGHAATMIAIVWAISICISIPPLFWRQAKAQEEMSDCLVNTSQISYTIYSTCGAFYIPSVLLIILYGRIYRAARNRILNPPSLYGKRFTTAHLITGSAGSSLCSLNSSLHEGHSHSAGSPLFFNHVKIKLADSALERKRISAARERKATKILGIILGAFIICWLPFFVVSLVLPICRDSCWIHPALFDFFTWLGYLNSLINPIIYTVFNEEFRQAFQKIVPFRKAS

[7] = molecular target: 5-hydroxytryptamine receptor 1E (Homo sapiens, UniProt P28566); experiment: Compound was tested for its binding affinity against cloned human 5-hydroxytryptamine 1E receptor in CHO cells using [3H]-5-HT; type: cell-based; in short: as §1
Sequence of 5-hydroxytryptamine receptor 1E (P28566 whole entry): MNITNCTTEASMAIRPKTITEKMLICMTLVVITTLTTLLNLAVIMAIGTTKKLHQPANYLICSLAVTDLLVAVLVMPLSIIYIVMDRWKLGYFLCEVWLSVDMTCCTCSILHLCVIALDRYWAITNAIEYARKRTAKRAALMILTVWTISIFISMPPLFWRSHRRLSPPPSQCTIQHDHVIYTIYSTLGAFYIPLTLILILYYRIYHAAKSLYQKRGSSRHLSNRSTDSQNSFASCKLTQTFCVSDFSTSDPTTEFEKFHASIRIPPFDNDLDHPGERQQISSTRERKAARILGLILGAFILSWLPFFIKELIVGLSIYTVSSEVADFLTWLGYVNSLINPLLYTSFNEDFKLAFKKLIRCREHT

[8] = molecular target: T2, 5-hydroxytryptamine receptor 1A (Homo sapiens, UniProt P08908); experiment: Compound was tested for its binding affinity against 5-hydroxytryptamine 1A receptor in human cloned receptors in HEK 293 cells using [3H]8-OH-DPAT; type: cell-based, HEK293; in short: as §1
T2 sequence (P08908 whole entry): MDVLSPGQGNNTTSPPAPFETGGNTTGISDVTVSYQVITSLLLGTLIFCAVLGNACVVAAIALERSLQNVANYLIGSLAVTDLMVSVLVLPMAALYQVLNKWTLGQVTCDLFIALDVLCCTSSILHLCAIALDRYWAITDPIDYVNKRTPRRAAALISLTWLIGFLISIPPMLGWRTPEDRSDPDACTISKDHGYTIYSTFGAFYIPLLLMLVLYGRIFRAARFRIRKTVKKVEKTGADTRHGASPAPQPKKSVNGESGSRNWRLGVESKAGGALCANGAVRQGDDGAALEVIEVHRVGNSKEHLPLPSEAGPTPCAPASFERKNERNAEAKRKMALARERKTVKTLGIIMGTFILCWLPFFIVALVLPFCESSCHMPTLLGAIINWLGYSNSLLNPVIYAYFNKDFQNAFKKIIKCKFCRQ

[9] = molecular target: 5-hydroxytryptamine receptor 1B (Homo sapiens, UniProt P28222); experiment: Compound was tested for its binding affinity against human cloned 5-hydroxytryptamine 1B receptor in CHO cells using [3H]5-HT; type: cell-based; in short: as §1
Sequence of 5-hydroxytryptamine receptor 1B (P28222 whole entry): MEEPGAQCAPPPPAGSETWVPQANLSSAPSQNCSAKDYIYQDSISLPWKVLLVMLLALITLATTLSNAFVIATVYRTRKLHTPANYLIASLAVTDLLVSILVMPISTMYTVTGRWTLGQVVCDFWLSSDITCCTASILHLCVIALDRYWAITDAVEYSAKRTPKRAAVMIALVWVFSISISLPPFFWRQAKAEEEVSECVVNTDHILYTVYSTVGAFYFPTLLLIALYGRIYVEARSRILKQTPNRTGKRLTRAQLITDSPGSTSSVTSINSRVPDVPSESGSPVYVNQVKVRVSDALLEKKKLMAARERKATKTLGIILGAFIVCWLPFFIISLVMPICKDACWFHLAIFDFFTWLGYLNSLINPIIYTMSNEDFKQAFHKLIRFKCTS

[10] = molecular target: T3, Alpha-1B adrenergic receptor (Homo sapiens, UniProt P35368); experiment: Compound was tested for its binding affinity against Alpha-1B adrenergic receptor
T3 sequence (P35368 whole entry): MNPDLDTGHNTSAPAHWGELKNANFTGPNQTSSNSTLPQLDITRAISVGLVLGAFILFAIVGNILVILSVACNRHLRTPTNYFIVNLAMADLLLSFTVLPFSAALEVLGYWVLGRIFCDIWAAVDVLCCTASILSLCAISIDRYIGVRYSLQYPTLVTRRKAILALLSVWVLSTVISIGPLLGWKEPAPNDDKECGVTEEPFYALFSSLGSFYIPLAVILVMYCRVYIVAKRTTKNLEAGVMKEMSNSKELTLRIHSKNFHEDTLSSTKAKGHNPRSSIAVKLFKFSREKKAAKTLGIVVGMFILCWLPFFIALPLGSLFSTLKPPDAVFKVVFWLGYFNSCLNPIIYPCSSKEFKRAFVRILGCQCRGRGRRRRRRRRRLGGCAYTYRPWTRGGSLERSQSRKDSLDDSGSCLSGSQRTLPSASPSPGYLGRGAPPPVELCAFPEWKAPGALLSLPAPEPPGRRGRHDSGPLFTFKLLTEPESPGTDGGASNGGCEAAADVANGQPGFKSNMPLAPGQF

[11] = molecular target: 5-hydroxytryptamine receptor 7 (Homo sapiens, UniProt P34969); experiment: Compound was tested for its binding affinity against human cloned 5-hydroxytryptamine 7 receptor in HEK 293 cells using [3H]5-CT; type: cell-based, HEK293; in short: as §1
Sequence of 5-hydroxytryptamine receptor 7 (P34969 whole entry): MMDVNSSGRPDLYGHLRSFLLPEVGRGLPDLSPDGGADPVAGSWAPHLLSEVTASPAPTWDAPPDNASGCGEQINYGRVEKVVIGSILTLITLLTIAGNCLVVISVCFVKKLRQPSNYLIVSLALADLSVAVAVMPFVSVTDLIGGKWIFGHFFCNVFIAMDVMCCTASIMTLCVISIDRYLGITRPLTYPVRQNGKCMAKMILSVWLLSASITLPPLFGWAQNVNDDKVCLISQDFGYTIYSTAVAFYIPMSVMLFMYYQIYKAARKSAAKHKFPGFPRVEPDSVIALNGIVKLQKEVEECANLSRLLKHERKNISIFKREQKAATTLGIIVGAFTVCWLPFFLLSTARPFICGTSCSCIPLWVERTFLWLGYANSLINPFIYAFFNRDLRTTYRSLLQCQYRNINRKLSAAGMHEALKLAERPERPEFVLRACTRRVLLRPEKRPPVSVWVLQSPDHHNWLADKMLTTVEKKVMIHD

D(3) dopamine receptor = D(3) dopamine receptor (Homo sapiens, UniProt P35462); experiment: Compound was tested for its binding affinity against Dopamine receptor D3 in human cloned receptors in CHO cells using [125 I]iodosulpride; type: cell-based; in short: as §1
[12] = molecular target: T4, 5-hydroxytryptamine receptor 1F (Homo sapiens, UniProt P30939); experiment: Compound was tested for its binding affinity against 5-hydroxytryptamine 1F receptor in human cloned receptors in CHO cells using [3H]5-HT; type: cell-based; in short: as §1
T4 sequence (P30939 whole entry): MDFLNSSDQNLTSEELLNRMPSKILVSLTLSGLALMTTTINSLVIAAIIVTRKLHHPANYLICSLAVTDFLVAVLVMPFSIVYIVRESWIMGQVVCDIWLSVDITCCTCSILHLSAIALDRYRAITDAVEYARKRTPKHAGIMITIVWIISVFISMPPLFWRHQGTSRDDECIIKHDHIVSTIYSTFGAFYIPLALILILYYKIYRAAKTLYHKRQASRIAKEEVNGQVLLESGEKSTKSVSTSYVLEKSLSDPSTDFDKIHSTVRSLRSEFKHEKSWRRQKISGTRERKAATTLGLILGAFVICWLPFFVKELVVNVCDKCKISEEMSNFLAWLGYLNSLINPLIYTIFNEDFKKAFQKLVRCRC

D(2) dopamine receptor = D(2) dopamine receptor (Homo sapiens, UniProt P14416); experiment: Compound was tested for its binding affinity against Dopamine receptor D2 in human cloned receptors in CHO cells using [125 I]iodosulpride; type: cell-based; in short: as §1
Sequence of D(2) dopamine receptor (P14416 whole entry): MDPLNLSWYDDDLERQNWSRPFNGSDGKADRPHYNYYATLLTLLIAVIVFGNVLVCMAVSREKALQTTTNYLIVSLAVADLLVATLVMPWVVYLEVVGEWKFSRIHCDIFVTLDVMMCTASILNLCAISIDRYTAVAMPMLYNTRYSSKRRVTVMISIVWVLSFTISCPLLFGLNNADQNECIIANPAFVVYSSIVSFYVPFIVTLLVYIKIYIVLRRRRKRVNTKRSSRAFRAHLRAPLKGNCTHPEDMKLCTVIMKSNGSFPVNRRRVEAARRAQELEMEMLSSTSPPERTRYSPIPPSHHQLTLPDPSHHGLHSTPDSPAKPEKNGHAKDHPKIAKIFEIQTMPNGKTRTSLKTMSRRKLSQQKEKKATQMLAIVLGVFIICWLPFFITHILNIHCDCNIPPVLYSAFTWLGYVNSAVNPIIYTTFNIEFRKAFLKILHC

Cytochrome P450 1A2 = molecular target: T5, Cytochrome P450 1A2 (Homo sapiens, UniProt P05177); experiment: Inhibition of human cytochrome P450 1A2 activity as caffeine N3 demethylation (500 uM); type: ADME
T5 sequence (P05177 whole entry): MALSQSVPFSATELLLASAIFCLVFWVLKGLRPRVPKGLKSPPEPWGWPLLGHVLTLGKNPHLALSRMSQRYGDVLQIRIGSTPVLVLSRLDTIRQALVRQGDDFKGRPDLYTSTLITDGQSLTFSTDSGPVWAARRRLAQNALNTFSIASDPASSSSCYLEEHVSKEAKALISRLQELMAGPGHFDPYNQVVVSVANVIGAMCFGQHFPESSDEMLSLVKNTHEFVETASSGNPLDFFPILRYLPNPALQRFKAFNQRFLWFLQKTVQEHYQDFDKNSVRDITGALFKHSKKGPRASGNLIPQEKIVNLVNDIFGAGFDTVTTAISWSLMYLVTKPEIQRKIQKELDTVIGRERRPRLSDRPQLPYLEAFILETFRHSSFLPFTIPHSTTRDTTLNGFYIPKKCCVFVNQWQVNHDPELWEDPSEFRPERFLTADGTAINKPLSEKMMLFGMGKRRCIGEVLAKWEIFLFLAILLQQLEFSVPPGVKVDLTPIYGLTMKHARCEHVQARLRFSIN
In short: (§2)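 Heterologously expressed human CYP isoforms in isoform-selective assays, with substrate at its Km. CYP1A2: caffeine N3-demethylation (500 μM). CYP2C9: tolbutamide methylhydroxylation (100 μM). CYP2C19: S-mephenytoin 4-hydroxylation (100 μM). CYP2D6: bufuralol 1'-hydroxylation (10 μM). CYP3A4: total cyclosporin oxidation (1 μM). IC50 is the mean of duplicate determinations, agreeing within 10%.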

[13] = molecular target: T3, Alpha-1B adrenergic receptor; experiment: Compound was tested for its binding affinity against adrenergic Alpha-1B adrenergic receptor
Cytochrome P450 2C19 = Cytochrome P450 2C19 (Homo sapiens, UniProt P33261); experiment: Inhibition of human cytochrome P450 2C19 as S-mephenytoin-4-hydroxylation (100 uM); type: ADME; in short: as §2
Sequence of Cytochrome P450 2C19 (P33261 whole entry): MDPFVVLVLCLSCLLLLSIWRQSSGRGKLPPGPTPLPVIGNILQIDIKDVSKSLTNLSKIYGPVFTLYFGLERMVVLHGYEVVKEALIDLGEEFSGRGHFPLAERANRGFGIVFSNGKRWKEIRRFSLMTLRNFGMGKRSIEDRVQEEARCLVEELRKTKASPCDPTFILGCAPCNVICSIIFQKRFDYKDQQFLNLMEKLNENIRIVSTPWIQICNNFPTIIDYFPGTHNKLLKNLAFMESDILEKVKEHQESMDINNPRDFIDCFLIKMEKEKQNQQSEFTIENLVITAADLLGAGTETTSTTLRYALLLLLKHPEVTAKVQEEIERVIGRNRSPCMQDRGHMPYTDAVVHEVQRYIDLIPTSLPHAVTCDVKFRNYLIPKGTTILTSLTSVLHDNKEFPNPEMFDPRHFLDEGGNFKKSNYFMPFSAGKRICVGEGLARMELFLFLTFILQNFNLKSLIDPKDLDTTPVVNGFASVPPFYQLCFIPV

Cytochrome P450 2D6 = Cytochrome P450 2D6 (Homo sapiens, UniProt P10635); experiment: Inhibition of human cytochrome P450 2D6 as bufuralol 1''-hydroxylation (10 uM); type: ADME; in short: as §2
Sequence of Cytochrome P450 2D6 (P10635 whole entry): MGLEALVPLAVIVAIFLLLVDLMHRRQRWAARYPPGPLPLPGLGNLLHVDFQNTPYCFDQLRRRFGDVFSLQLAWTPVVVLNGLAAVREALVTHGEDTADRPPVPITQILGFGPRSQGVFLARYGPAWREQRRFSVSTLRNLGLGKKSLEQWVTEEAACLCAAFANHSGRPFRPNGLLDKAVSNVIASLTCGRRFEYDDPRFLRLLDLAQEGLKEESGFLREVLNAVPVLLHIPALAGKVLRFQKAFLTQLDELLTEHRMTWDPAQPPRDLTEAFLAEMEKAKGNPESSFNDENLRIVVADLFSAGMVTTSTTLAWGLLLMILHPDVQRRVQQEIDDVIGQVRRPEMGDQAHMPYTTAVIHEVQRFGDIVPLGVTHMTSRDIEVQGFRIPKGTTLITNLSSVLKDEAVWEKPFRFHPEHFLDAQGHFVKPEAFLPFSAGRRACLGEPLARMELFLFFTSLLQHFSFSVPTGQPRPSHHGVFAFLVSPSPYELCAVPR

Cytochrome P450 2C9 = Cytochrome P450 2C9 (Homo sapiens, UniProt P11712); experiment: Inhibitory potential of human cytochrome P450 2C9 as Tolbutamide methylhydroxylation (100 uM); type: ADME; in short: as §2
Sequence of Cytochrome P450 2C9 (P11712 whole entry): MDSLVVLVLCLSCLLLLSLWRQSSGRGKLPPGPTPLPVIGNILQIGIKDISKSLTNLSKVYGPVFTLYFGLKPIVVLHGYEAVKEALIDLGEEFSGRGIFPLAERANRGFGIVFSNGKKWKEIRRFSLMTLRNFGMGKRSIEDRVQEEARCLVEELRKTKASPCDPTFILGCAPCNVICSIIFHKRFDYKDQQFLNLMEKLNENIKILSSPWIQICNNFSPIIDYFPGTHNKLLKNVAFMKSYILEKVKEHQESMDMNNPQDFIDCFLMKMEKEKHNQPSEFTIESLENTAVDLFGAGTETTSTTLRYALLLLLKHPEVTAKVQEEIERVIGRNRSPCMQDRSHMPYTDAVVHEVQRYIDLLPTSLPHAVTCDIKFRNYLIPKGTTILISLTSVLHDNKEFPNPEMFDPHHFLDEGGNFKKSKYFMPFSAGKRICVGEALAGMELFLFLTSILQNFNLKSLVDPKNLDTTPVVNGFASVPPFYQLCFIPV

Sequence of 5-hydroxytryptamine receptor 6 (P50406 whole entry): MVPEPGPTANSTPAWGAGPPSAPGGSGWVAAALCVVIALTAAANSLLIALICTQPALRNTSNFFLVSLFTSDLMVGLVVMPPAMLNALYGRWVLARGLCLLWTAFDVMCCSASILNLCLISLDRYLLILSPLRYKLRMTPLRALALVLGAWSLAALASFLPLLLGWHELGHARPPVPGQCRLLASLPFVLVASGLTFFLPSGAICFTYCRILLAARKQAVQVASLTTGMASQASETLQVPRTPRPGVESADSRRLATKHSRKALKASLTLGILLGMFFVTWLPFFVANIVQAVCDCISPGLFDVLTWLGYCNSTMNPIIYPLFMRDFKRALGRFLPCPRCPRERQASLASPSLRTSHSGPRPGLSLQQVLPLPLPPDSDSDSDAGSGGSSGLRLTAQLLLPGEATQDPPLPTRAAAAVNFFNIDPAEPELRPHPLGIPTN

SMILES: COc1ccc(NS(=O)(=O)c2cccc(C#N)c2)cc1N1CCN(C)CC1
- Ki [1]: 0.0631 µM

SMILES: COc1ccc(NS(=O)(=O)c2sc3ccc(Cl)cc3c2C)cc1N1CCN(C)CC1
- Ki [2]: 1 µM
- Ki [3]: 3.16 µM
- Ki [4]: 1 µM
- Ki [5]: 0.501 µM
- Ki [6]: 0.2 µM
- Ki [7]: 2.51 µM
- Ki [8]: 0.501 µM
- Ki [9]: 0.794 µM
- Ki [10]: 2 µM
- Ki [11]: 3.16 µM
- Ki (D(3) dopamine receptor): 0.2 µM
- Ki [12]: 0.251 µM
- Ki (D(2) dopamine receptor): 0.794 µM

SMILES: COc1ccc(NS(=O)(=O)c2sc3ccc(Cl)cc3c2C)cc1N1CCNCC1
- IC50 (Cytochrome P450 1A2): 66 µM
- Ki [2]: > 3.98 µM
- Ki [13]: 2 µM
- Ki [4]: > 2.51 µM
- Ki [5]: 2 µM
- Ki [6]: 0.251 µM
- Ki [7]: > 10 µM
- IC50 (Cytochrome P450 2C19): 26 µM
- IC50 (Cytochrome P450 2D6): 32 µM
- Ki [9]: 0.794 µM
- IC50 (Cytochrome P450 2C9): > 100 µM
- Ki [12]: > 1 µM
- Ki (D(2) dopamine receptor): 2.51 µM

Further molecules by falling Ki [1], results first:

- Ki [1]: 0.794 µM
SMILES: COc1ccc(NS(=O)(=O)c2cn(C)cn2)cc1N1CCN(C)CC1

- Ki [1]: 0.0794 µM
SMILES: COc1ccc(NS(=O)(=O)c2ccc([N+](=O)[O-])cc2)cc1N1CCN(C)CC1

- Ki [1]: 0.00126 µM
- Selectivity (Homo sapiens): > 300
SMILES: COc1ccc(NS(=O)(=O)c2c(C)sc3ccc(Cl)cc23)cc1N1CCN(C)CC1

- Ki [1]: 0.000794 µM
- Selectivity (Homo sapiens): > 200
SMILES: COc1ccc(NS(=O)(=O)c2cccc(I)c2)cc1N1CCN(C)CC1
